ChEMBL document CHEMBL1147785, “Novel peptidomimetic cysteine protease inhibitors as potential antimalarial agents” (J Med Chem, 2006)
pIC50: −log10 of the molar value. Calls of active or inactive are those of the source. The rule behind the calls is not given here. Residues, ends and D or L forms follow the SMILES beside them. *: point of attachment. Cbz = O=C(OCc1ccccc1)*

What was measured:
Falcipain 2B = biological target: T1, Falcipain 2B (Plasmodium falciparum, UniProt Q3HTL5); experiment: Inhibition of Plasmodium falciparum recombinant FP2B fused with maltose binding protein
T1 sequence (Q3HTL5 whole entry): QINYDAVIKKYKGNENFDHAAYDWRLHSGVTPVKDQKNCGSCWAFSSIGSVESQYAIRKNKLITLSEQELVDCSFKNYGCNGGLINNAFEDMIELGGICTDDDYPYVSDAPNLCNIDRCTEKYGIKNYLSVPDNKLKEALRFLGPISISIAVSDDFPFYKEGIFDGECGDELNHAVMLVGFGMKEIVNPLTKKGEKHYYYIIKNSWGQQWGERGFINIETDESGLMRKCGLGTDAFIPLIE
In short: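 Recombinant enzyme expressed in E. coli as a maltose binding protein fusion. Fluorescence assay using the fluorogenic substrate Z-Leu-Arg-AMC, with inhibitor at various concentrations. Hydrolysis rate was compared with DMSO-only negative controls and with positive controls containing a standard papain-family cysteine protease aldehyde inhibitor. Results are given as IC50.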

Caspase-8 (Homo sapiens) = Caspase-8 (Homo sapiens) (UniProt Q14790); experiment: Inhibition of human recombinant caspase8 upto 50 uM
Sequence of Caspase-8 (Homo sapiens) (Q14790 217-374 limits assumed): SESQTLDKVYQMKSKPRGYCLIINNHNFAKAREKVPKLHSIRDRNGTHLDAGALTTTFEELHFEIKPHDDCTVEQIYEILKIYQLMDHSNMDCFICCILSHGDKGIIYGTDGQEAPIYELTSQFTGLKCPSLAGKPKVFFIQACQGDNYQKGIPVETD
Sequence of Caspase-8 (Homo sapiens) (Q14790 385-479 limits assumed): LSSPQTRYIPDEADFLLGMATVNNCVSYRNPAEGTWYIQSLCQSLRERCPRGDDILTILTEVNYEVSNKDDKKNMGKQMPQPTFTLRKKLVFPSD

Caspase-7 (Homo sapiens) = biological target: T2, Caspase-7 (Homo sapiens) (UniProt P55210); experiment: Inhibition of human recombinant caspase7 upto 50 uM
T2 sequence (whole entry): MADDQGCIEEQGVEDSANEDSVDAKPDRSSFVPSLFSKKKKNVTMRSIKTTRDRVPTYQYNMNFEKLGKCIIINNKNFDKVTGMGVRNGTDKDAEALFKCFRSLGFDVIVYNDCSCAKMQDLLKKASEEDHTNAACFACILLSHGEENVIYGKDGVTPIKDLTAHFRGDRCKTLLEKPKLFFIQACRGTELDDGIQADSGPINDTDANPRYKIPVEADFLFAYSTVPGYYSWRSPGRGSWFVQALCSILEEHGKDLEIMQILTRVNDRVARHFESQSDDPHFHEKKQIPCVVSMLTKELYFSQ

Caspase-4 (Homo sapiens) = biological target: T3, Caspase-4 (Homo sapiens) (UniProt P49662); experiment: Inhibition of human recombinant caspase4 upto 50 uM
T3 sequence (whole entry): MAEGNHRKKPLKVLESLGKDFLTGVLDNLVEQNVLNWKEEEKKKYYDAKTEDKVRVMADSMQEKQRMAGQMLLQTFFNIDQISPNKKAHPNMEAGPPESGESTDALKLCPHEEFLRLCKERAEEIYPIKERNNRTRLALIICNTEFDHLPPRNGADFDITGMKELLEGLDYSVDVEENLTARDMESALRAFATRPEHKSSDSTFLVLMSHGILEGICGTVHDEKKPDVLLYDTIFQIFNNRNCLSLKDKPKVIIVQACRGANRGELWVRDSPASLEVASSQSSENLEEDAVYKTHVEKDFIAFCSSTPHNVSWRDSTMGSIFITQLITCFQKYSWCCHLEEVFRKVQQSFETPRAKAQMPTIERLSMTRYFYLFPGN

SMILES | pIC50 (Falcipain 2B) | Activity (Caspase-8 (Homo sapiens)) | Activity (Caspase-7 (Homo sapiens)) | Activity (Caspase-4 (Homo sapiens))
CC(C)[C@H](NC(=O)OCc1ccccc1)C(=O)N[C@H](C=O)Cc1ccccc1 (Cbz-Val-Phe-aldehyde) | 5.30 | inactive | inactive | inactive
O=C(CN1C(=O)[C@@H](COC(=O)Nc2ccc(Cl)cc2)N=C(c2ccccc2)c2ccccc21)N[C@H]1CC(=O)OC1O (some centres undefined) | 5.02 | inactive | inactive | inactive
O=C(CN1C(=O)[C@H](COC(=O)Nc2ccc(Cl)cc2C(F)(F)F)N=C(c2ccccc2)c2ccccc21)N[C@H]1CC(=O)OC1O (some centres undefined) | 4.71 | inactive | inactive | inactive
O=C(CN1C(=O)[C@@H](COC(=O)Nc2ccccc2)N=C(c2ccccc2)c2ccccc21)N[C@H]1CC(=O)OC1O (some centres undefined) | 4.70 | inactive | inactive | inactive
O=C(CN1C(=O)[C@@H](COC(=O)Nc2ccc(F)cc2)N=C(c2ccccc2)c2ccccc21)N[C@H]1CC(=O)OC1O (some centres undefined) | 4.92 | inactive | inactive | inactive
O=C(CN1C(=O)[C@@H](COC(=O)Nc2ccc(Cl)cc2C(F)(F)F)N=C(c2ccccc2)c2ccccc21)N[C@H]1CC(=O)OC1O (some centres undefined) | 4.59 | inactive | inactive | inactive
Cc1cc(Cl)ccc1NC(=O)OC[C@H]1N=C(c2ccccc2)c2ccccc2N(CC(=O)N[C@H]2CC(=O)OC2O)C1=O (some centres undefined) | 4.95 | inactive | inactive | inactive
COc1ccc(NC(=O)OC[C@H]2N=C(c3ccccc3)c3ccccc3N(CC(=O)N[C@H]3CC(=O)OC3O)C2=O)cc1 (some centres undefined) | 4.85 | inactive | inactive | inactive
O=C(CN1C(=O)[C@@H](COC(=O)Nc2cccc3ccccc23)N=C(c2ccccc2)c2ccccc21)N[C@H]1CC(=O)OC1O (some centres undefined) | 4.75 | inactive | inactive | inactive
O=C(CN1C(=O)[C@@H](COC(=O)Nc2c(F)cc(F)cc2Br)N=C(c2ccccc2)c2ccccc21)N[C@H]1CC(=O)OC1O (some centres undefined) | 4.67 | inactive | inactive | inactive
O=C(CN1C(=O)[C@@H](COC(=O)Nc2ccc(F)cc2F)N=C(c2ccccc2)c2ccccc21)N[C@H]1CC(=O)OC1O (some centres undefined) | 4.83 | inactive | inactive | inactive
